Test results as given in ChEMBL document CHEMBL1135628, “Potent and long-acting corticotropin releasing factor (CRF) receptor 2 selective peptide competitive antagonists” (J Med Chem, 2002).

What was measured:
[1] = biological target: T1, Corticotropin-releasing factor receptor 1 (Homo sapiens, UniProt P34998); assay: Inhibition of recombinant corticotropin releasing factor receptor 1 assayed using nonselective [125I]-labeled agonist [Tyr0,Glu1,Nle17]-sauvagine
T1 sequence (P34998 whole entry): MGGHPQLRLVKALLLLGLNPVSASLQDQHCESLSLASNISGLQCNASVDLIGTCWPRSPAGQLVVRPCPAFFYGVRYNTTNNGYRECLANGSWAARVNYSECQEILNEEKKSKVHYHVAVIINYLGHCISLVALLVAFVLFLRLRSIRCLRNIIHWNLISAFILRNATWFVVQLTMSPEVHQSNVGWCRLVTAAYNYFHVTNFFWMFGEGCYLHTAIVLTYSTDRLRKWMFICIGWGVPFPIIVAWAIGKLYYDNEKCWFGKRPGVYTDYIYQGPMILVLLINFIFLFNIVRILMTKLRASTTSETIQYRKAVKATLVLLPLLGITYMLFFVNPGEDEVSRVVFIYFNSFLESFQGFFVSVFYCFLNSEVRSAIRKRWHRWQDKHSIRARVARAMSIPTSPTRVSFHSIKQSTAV
Outline: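 Crude plasma membranes from stable CHO lines expressing hCRF1 or mCRF2β, stored in 10% sucrose at -80 °C. Incubated 90 min at room temperature, then washed and filtered. IC50 taken from one representative assay, repeated at least twice.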

[2] = biological target: Corticotropin-releasing factor receptor 2 (Mus musculus) (UniProt Q60748); assay: Inhibition of recombinant mouse corticotropin releasing factor receptor 2 beta (CRF2beta) assayed using nonselective [125I]-labeled agonist [Tyr0,Glu1,Nle17]-sauvagine as radioligand
Chain of Corticotropin-releasing factor receptor 2 (Mus musculus) (Q60748 whole entry, looked up): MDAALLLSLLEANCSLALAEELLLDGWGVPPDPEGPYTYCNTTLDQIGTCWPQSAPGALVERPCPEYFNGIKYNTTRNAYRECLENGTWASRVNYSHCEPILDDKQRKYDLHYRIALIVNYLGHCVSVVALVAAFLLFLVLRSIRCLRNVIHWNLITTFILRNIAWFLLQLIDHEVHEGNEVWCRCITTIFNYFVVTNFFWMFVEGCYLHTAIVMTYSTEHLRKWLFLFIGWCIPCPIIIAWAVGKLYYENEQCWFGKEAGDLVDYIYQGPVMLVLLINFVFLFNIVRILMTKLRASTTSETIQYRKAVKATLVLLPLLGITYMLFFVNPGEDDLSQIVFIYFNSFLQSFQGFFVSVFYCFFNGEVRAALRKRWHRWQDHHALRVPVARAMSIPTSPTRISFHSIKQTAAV

| SMILES | IC50 [1] | IC50 [2] |
| --- | --- | --- |
| CCCC[C@H](NC(=O)[C@H](CCCCN)NC(=O)[C@H](CCCN=C(N)N)NC(=O)[C@H](CC(C)C)NC(=O)[C@](C)(CC(C)C)NC(=O)[C@H](Cc1c[nH]cn1)NC(=O)[C@@H](Cc1ccccc1)NC(=O)[C@H](CO)NC(=O)[C@H](CC(C)C)NC(=O)[C@H](CC(=O)O)NC(C)=O)C(=O)N[C@H](C(=O)N[C@@H](CCC(=O)O)C(=O)N[C@H](C(=O)N[C@@H](CCC(=O)O)C(=O)N[C@@H](CCCCN)C(=O)N[C@@H](CCC(N)=O)C(=O)N[C@@H](CCC(=O)O)C(=O)N[C@@H](CCCCN)C(=O)N[C@@H](CCC(=O)O)C(=O)N[C@@H](CCCCN)C(=O)N[C@@H](CCC(N)=O)C(=O)N[C@@H](CCC(N)=O)C(=O)N[C@@H](C)C(=O)N[C@@H](C)C(=O)N[C@@H](CC(N)=O)C(=O)N[C@@H](CC(N)=O)C(=O)N[C@@H](CCCN=C(N)N)C(=O)N[C@@H](CC(C)C)C(=O)N[C@@H](CC(C)C)C(=O)N[C@@H](CC(C)C)C(=O)N[C@@H](CC(=O)O)C(=O)N[C@@](C)(CC(C)C)C(=O)N[C@H](C(N)=O)[C@@H](C)CC)[C@@H](C)CC)[C@@H](C)CC | 18.4 nM | 0.42 nM |
| CCCC[C@H](NC(=O)[C@H](CCCCN)NC(=O)[C@H](CCCN=C(N)N)NC(=O)[C@H](CC(C)C)NC(=O)[C@](C)(CC(C)C)NC(=O)[C@H](Cc1c[nH]cn1)NC(=O)[C@@H](Cc1ccccc1)NC(=O)[C@H](CO)NC(=O)[C@H](CC(C)C)NC(=O)[C@H](CC(=O)O)NC(C)=O)C(=O)N[C@H](C(=O)N[C@@H](CCC(=O)O)C(=O)N[C@H](C(=O)N[C@@H](CCC(=O)O)C(=O)N[C@@H](CCCCN)C(=O)N[C@@H](CCC(N)=O)C(=O)N[C@@H](CCC(=O)O)C(=O)N[C@@H](CCCCN)C(=O)N[C@@H](CCC(=O)O)C(=O)N[C@@H](CCCCN)C(=O)N[C@H]1CCC(=O)NCCCC[C@@H](C(=O)N[C@@H](CC(N)=O)C(=O)N[C@@H](CC(N)=O)C(=O)N[C@@H](CCCN=C(N)N)C(=O)N[C@@H](CC(C)C)C(=O)N[C@@H](CC(C)C)C(=O)N[C@@H](CC(C)C)C(=O)N[C@@H](CC(=O)O)C(=O)N[C@@](C)(CC(C)C)C(=O)N[C@H](C(N)=O)[C@@H](C)CC)NC(=O)[C@H](C)NC(=O)[C@H](CCC(N)=O)NC1=O)[C@@H](C)CC)[C@@H](C)CC | 7.7 nM | 0.57 nM |
| CCCC[C@H](NC(=O)[C@H](CCCCN)NC(=O)[C@H](CCCN=C(N)N)NC(=O)[C@H](CC(C)C)NC(=O)[C@](C)(CC(C)C)NC(=O)[C@H](Cc1c[nH]cn1)NC(=O)[C@@H](Cc1ccccc1)NC(=O)[C@H](CO)NC(=O)[C@H](CC(C)C)NC(=O)[C@H](CC(=O)O)NC(C)=O)C(=O)N[C@H](C(=O)N[C@@H](CCC(=O)O)C(=O)N[C@H](C(=O)N[C@@H](CCC(=O)O)C(=O)N[C@@H](CCCCN)C(=O)N[C@@H](CCC(N)=O)C(=O)N[C@@H](CCC(=O)O)C(=O)N[C@@H](CCCCN)C(=O)N[C@@H](CCC(=O)O)C(=O)N[C@H]1CCC(=O)NCCCC[C@@H](C(=O)N[C@@H](C)C(=O)N[C@@H](CC(N)=O)C(=O)N[C@@H](CC(N)=O)C(=O)N[C@@H](CCCN=C(N)N)C(=O)N[C@@H](CC(C)C)C(=O)N[C@@H](CC(C)C)C(=O)N[C@@H](CC(C)C)C(=O)N[C@@H](CC(=O)O)C(=O)N[C@@](C)(CC(C)C)C(=O)N[C@H](C(N)=O)[C@@H](C)CC)NC(=O)[C@H](CCC(N)=O)NC(=O)[C@H](CCC(N)=O)NC1=O)[C@@H](C)CC)[C@@H](C)CC | 45 nM | 1.3 nM |
| CCCC[C@H](NC(=O)[C@H](CCCCN)NC(=O)[C@H](CCCN=C(N)N)NC(=O)[C@H](CC(C)C)NC(=O)[C@](C)(CC(C)C)NC(=O)[C@H](Cc1c[nH]cn1)NC(=O)[C@@H](Cc1ccccc1)NC(=O)[C@H](CO)NC(=O)[C@H](CC(C)C)NC(=O)[C@H](CC(=O)O)NC(C)=O)C(=O)N[C@H](C(=O)N[C@@H](CCC(=O)O)C(=O)N[C@H](C(=O)N[C@@H](CCC(=O)O)C(=O)N[C@@H](CCCCN)C(=O)N[C@@H](CCC(N)=O)C(=O)N[C@@H](CCC(=O)O)C(=O)N[C@@H](CCCCN)C(=O)N[C@@H](CCC(=O)O)C(=O)N[C@@H](CCCCN)C(=O)N[C@@H](CCC(N)=O)C(=O)N[C@@H](CCC(N)=O)C(=O)N[C@@H](C)C(=O)N[C@@H](C)C(=O)N[C@@H](CC(N)=O)C(=O)N[C@@H](CC(N)=O)C(=O)N[C@H]1CCC(=O)NCCCC[C@@H](C(=O)N[C@@H](CC(=O)O)C(=O)N[C@@](C)(CC(C)C)C(=O)N[C@H](C(N)=O)[C@@H](C)CC)NC(=O)[C@H](CC(C)C)NC(=O)[C@H](CC(C)C)NC1=O)[C@@H](C)CC)[C@@H](C)CC | > 100 nM | 17.8 nM |
| CCCC[C@H](NC(=O)[C@H](CCCCN)NC(=O)[C@H](CCCN=C(N)N)NC(=O)[C@H](CC(C)C)NC(=O)[C@](C)(CC(C)C)NC(=O)[C@H](Cc1c[nH]cn1)NC(=O)[C@@H](Cc1ccccc1)NC(=O)[C@H](CO)NC(=O)[C@H](CC(C)C)NC(=O)[C@H](CC(=O)O)NC(C)=O)C(=O)N[C@H](C(=O)N[C@@H](CCC(=O)O)C(=O)N[C@H](C(=O)N[C@@H](CCC(=O)O)C(=O)N[C@@H](CCCCN)C(=O)N[C@@H](CCC(N)=O)C(=O)N[C@@H](CCC(=O)O)C(=O)N[C@@H](CCCCN)C(=O)N[C@@H](CCC(=O)O)C(=O)N[C@@H](CCCCN)C(=O)N[C@@H](CCC(N)=O)C(=O)N[C@@H](CCC(N)=O)C(=O)N[C@@H](C)C(=O)N[C@@H](C)C(=O)N[C@@H](CC(N)=O)C(=O)N[C@H]1CCC(=O)NCCCC[C@@H](C(=O)N[C@@H](CC(C)C)C(=O)N[C@@H](CC(=O)O)C(=O)N[C@@](C)(CC(C)C)C(=O)N[C@H](C(N)=O)[C@@H](C)CC)NC(=O)[C@H](CC(C)C)NC(=O)[C@H](CCCN=C(N)N)NC1=O)[C@@H](C)CC)[C@@H](C)CC | > 100 nM | > 100 nM |
| CCCC[C@H](NC(=O)[C@H](CCCCN)NC(=O)[C@H](CCCN=C(N)N)NC(=O)[C@H](CC(C)C)NC(=O)[C@](C)(CC(C)C)NC(=O)[C@H](Cc1c[nH]cn1)NC(=O)[C@@H](Cc1ccccc1)NC(=O)[C@H](CO)NC(=O)[C@H](CC(C)C)NC(=O)[C@H](CC(=O)O)NC(C)=O)C(=O)N[C@H](C(=O)N[C@@H](CCC(=O)O)C(=O)N[C@H](C(=O)N[C@@H](CCC(=O)O)C(=O)N[C@@H](CCCCN)C(=O)N[C@@H](CCC(N)=O)C(=O)N[C@@H](CCC(=O)O)C(=O)N[C@@H](CCCCN)C(=O)N[C@@H](CCC(=O)O)C(=O)N[C@@H](CCCCN)C(=O)N[C@@H](CCC(N)=O)C(=O)N[C@H]1CCC(=O)NCCCC[C@@H](C(=O)N[C@@H](CC(N)=O)C(=O)N[C@@H](CCCN=C(N)N)C(=O)N[C@@H](CC(C)C)C(=O)N[C@@H](CC(C)C)C(=O)N[C@@H](CC(C)C)C(=O)N[C@@H](CC(=O)O)C(=O)N[C@@](C)(CC(C)C)C(=O)N[C@H](C(N)=O)[C@@H](C)CC)NC(=O)[C@H](C)NC(=O)[C@H](C)NC1=O)[C@@H](C)CC)[C@@H](C)CC | 0.24 nM | 1.2 nM |
